Results published in ChEMBL document CHEMBL4373653, “FgaPT2, a biocatalytic tool for alkyl-diversification of indole natural products” (Medchemcomm, 2019).
Calls of active or inactive are those of the source. The calls are words filed in the database; no cut-off is given here.

Legend:
[1] = target: T1, Tryptophan dimethylallyltransferase (Neosartorya fumigata (strain ATCC MYA-4609 / Af293 / CBS 101355 / FGSCA1100) (Aspergillus fumigatus)) (UniProt Q50EL0); test: Substrate activity at recombinant N-terminal His6-fusion tagged Aspergillus fumigatus FgaPT2 expressed in Escherichia coli BL21 (DE3) assessed as alkylation of L-tryptophan by measuring product formation at pH 7.5 in Tris buffer after 16 hrs by RP-HPLC analysis
T1 sequence (whole entry): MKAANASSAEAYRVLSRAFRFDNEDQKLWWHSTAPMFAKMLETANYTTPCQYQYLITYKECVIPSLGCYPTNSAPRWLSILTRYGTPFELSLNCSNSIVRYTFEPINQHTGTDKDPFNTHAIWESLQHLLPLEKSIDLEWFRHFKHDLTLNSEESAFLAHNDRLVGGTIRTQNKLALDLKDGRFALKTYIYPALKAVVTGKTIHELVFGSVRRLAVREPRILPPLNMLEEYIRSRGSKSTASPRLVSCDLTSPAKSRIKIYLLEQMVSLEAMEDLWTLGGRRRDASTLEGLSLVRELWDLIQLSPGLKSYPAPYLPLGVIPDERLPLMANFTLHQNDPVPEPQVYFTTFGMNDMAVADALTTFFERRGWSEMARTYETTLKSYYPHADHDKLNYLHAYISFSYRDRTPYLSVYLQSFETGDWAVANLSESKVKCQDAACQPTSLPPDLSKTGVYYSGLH
Summary of the method: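 The enzyme was codon-optimized and purified by Ni-NTA. Reaction: 1.2 mM alkyl-PP donor, 1 mM L-Trp, 5 μM FgaPT2 in 25 mM Tris pH 7.5, 5 mM MgCl2, 50 mM KCl, 35 °C for 16 h. It was quenched with an equal volume of methanol and centrifuged. Analysis was by RP-HPLC (C18, water/0.1% TFA–acetonitrile gradient, A254). Negative controls omitted the enzyme or the donor.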

HCT-116 = test: Cytotoxicity against human HCT116 cells incubated for 48 hrs by Celltiter-blue assay; assay type: cell-based; details: HCT-116, 48 h
Summary of the method: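 HCT-116 cells, 2.0e3 per well in McCoy's medium, grown 24 h. A baseline CellTiter-Blue reading (90 min, 37 °C; ex 544/em 590 nm) was taken at treatment. Serial dilutions were added at 4X in medium and incubated 48 h, then read again with CellTiter-Blue. Growth was expressed relative to untreated cells, four-parameter dose-response fit to IC50, n = 2, Taxol internal control.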

[2] = substrate: C/C(Cl)=C/COP(=O)(O)OP(=O)(O)O; details: Aspergillus fumigatus Af293
[3] = substrate: C/C=C/C=C(\C)COP(=O)(O)OP(=O)(O)O; details: Aspergillus fumigatus Af293
[4] = substrate: C/C=C/COP(=O)(O)OP(=O)(O)O; details: Aspergillus fumigatus Af293
[5] = substrate: C=C/C=C(\C)COP(=O)(O)OP(=O)(O)O; details: Aspergillus fumigatus Af293
[6] = substrate: C=C/C=C/COP(=O)(O)OP(=O)(O)O; details: Aspergillus fumigatus Af293
[7] = substrate: CC(C)=C/C=C/COP(=O)(O)OP(=O)(O)O; details: Aspergillus fumigatus Af293
[8] = substrate: CC/C(C)=C/COP(=O)(O)OP(=O)(O)O; details: Aspergillus fumigatus Af293
[9] = substrate: CCC(=CCOP(=O)(O)OP(=O)(O)O)CC; details: Aspergillus fumigatus Af293
[10] = substrate: COc1cccc(COP(=O)(O)OP(=O)(O)O)c1; details: Aspergillus fumigatus Af293
[11] = substrate: COc1ccccc1COP(=O)(O)OP(=O)(O)O; details: Aspergillus fumigatus Af293
[12] = substrate: O=P(O)(O)OP(=O)(O)OCC1=CCCCC1; details: Aspergillus fumigatus Af293
[13] = substrate: O=P(O)(O)OP(=O)(O)OCC=C1CCCC1; details: Aspergillus fumigatus Af293
[14] = substrate: O=P(O)(O)OP(=O)(O)OCC=C1CCCCC1; details: Aspergillus fumigatus Af293
[15] = substrate: O=P(O)(O)OP(=O)(O)OCc1ccc(Br)cc1; details: Aspergillus fumigatus Af293
[16] = substrate: O=P(O)(O)OP(=O)(O)OCc1ccc(Cl)cc1; details: Aspergillus fumigatus Af293
[17] = substrate: O=P(O)(O)OP(=O)(O)OCc1ccc(F)cc1; details: Aspergillus fumigatus Af293
[18] = substrate: O=P(O)(O)OP(=O)(O)OCc1ccccc1; details: Aspergillus fumigatus Af293
[19] = substrate: C/C=C/COP(=O)(O)OP(=O)(O)O; details: Aspergillus fumigatus Af293; remark: listed apart in the source
[20] = substrate: CCC(=CCOP(=O)(O)OP(=O)(O)O)CC; details: Aspergillus fumigatus Af293; remark: listed apart in the source
[21] = substrate: COc1cccc(COP(=O)(O)OP(=O)(O)O)c1; details: Aspergillus fumigatus Af293; remark: listed apart in the source
[22] = substrate: COc1ccccc1COP(=O)(O)OP(=O)(O)O; details: Aspergillus fumigatus Af293; remark: listed apart in the source
[23] = substrate: O=P(O)(O)OP(=O)(O)OCC=C1CCCC1; details: Aspergillus fumigatus Af293; remark: listed apart in the source
[24] = substrate: O=P(O)(O)OP(=O)(O)OCC=C1CCCCC1; details: Aspergillus fumigatus Af293; remark: listed apart in the source
[25] = substrate: O=P(O)(O)OP(=O)(O)OCc1ccc(Br)cc1; details: Aspergillus fumigatus Af293; remark: listed apart in the source
[26] = substrate: O=P(O)(O)OP(=O)(O)OCc1ccc(F)cc1; details: Aspergillus fumigatus Af293; remark: listed apart in the source
[27] = substrate: O=P(O)(O)OP(=O)(O)OCc1ccccc1; details: Aspergillus fumigatus Af293; remark: listed apart in the source
[28] = substrate: C/C(Br)=C/COP(=O)(O)OP(=O)(O)O; details: Aspergillus fumigatus Af293
[29] = substrate: C/C(Cl)=C/COP(=O)(O)OP(=O)(O)O; details: Aspergillus fumigatus Af293; remark: listed apart in the source
[30] = substrate: C/C=C/C=C(\C)COP(=O)(O)OP(=O)(O)O; details: Aspergillus fumigatus Af293; remark: listed apart in the source
[31] = substrate: C/C=C/COP(=O)(O)OP(=O)(O)O; details: Aspergillus fumigatus Af293; remark: listed apart in the source
[32] = substrate: C=C/C=C(\C)COP(=O)(O)OP(=O)(O)O; details: Aspergillus fumigatus Af293; remark: listed apart in the source
[33] = substrate: C=C/C=C/COP(=O)(O)OP(=O)(O)O; details: Aspergillus fumigatus Af293; remark: listed apart in the source
[34] = substrate: CC(C)=C/C=C/COP(=O)(O)OP(=O)(O)O; details: Aspergillus fumigatus Af293; remark: listed apart in the source
[35] = substrate: CC/C(C)=C/COP(=O)(O)OP(=O)(O)O; details: Aspergillus fumigatus Af293; remark: listed apart in the source
[36] = substrate: CCC(=CCOP(=O)(O)OP(=O)(O)O)CC; details: Aspergillus fumigatus Af293; remark: listed apart in the source
[37] = substrate: COc1cccc(COP(=O)(O)OP(=O)(O)O)c1; details: Aspergillus fumigatus Af293; remark: listed apart in the source
[38] = substrate: COc1ccccc1COP(=O)(O)OP(=O)(O)O; details: Aspergillus fumigatus Af293; remark: listed apart in the source
[39] = substrate: O=P(O)(O)OP(=O)(O)OCC1=CCCCC1; details: Aspergillus fumigatus Af293; remark: listed apart in the source
[40] = substrate: O=P(O)(O)OP(=O)(O)OCC=C1CCCC1; details: Aspergillus fumigatus Af293; remark: listed apart in the source
[41] = substrate: O=P(O)(O)OP(=O)(O)OCC=C1CCCCC1; details: Aspergillus fumigatus Af293; remark: listed apart in the source
[42] = substrate: O=P(O)(O)OP(=O)(O)OCc1ccc(Br)cc1; details: Aspergillus fumigatus Af293; remark: listed apart in the source
[43] = substrate: O=P(O)(O)OP(=O)(O)OCc1ccc(Cl)cc1; details: Aspergillus fumigatus Af293; remark: listed apart in the source
[44] = substrate: O=P(O)(O)OP(=O)(O)OCc1ccc(F)cc1; details: Aspergillus fumigatus Af293; remark: listed apart in the source
[45] = substrate: O=P(O)(O)OP(=O)(O)OCc1ccccc1; details: Aspergillus fumigatus Af293; remark: listed apart in the source

In the case of `COc1ccc(COP(=O)(O)OP(=O)(O)O)cc1`, the Activity [1] is reported as “inactive”.

For `O=P(O)(O)OP(=O)(O)OCc1cc(F)cc(F)c1`, the Activity [1] was “inactive”.

In the case of `CCC(=CCc1ccc2[nH]c3c4[nH]c5ccccc5c4c4c(c3c2c1)C(=O)NC4O)CC` (stereo not given), the IC50 (HCT-116) is reported as 35 µM.

Work on `O=C1NC(O)c2c1c1c3cc(CC=C4CCCC4)ccc3[nH]c1c1[nH]c3ccccc3c21` (stereo not given) yielded an IC50 (HCT-116) of 58 µM.

In the case of `CC(=O)COP(=O)(O)OP(=O)(O)O`, the Activity [1] is reported as “inactive”.

For `COc1ccc(COP(=O)(O)OP(=O)(O)O)c(OC)c1`, the Activity [1] was “inactive”.

For `O=C1NC(O)c2c1c1c3ccccc3[nH]c1c1[nH]c3ccccc3c21` (stereo not given), the IC50 (HCT-116) was 11 µM.

In the case of `COc1ccc(COP(=O)(O)OP(=O)(O)O)cc1OC`, the Activity [1] is reported as “inactive”.

Molecule `CC(C)=CCc1ccc2[nH]c3c4[nH]c5ccccc5c4c4c(c3c2c1)C(=O)NC4O` (stereo not given) has an IC50 (HCT-116) of 62 µM.

With `O=[N+]([O-])c1ccc(COP(=O)(O)OP(=O)(O)O)cc1` the Activity [1] was “inactive”.

With `COc1cc(COP(=O)(O)OP(=O)(O)O)cc(OC)c1OC` the Activity [1] was “inactive”.

For `O=C1NC(O)c2c1c1c3cc(CC4=CCCCC4)ccc3[nH]c1c1[nH]c3ccccc3c21` (stereo not given), the IC50 (HCT-116) was 61 µM.

In the case of `Cc1ccc(COP(=O)(O)OP(=O)(O)O)cc1`, the Activity [1] is reported as “inactive”.

Work on `O=C1NC(O)c2c1c1c3cc(CC=C4CCCCC4)ccc3[nH]c1c1[nH]c3ccccc3c21` (stereo not given) yielded an IC50 (HCT-116) of 31 µM.

`CC/C(C)=C/Cc1ccc2[nH]c3c4[nH]c5ccccc5c4c4c(c3c2c1)C(=O)NC4O` (stereo not given) was tested, and the IC50 (HCT-116) was 38 µM.

`C=C(C)COP(=O)(O)OP(=O)(O)O` was tested, and the Activity [1] was “inactive”.

B1: Tryptophan dimethylallyltransferase (Neosartorya fumigata (strain ATCC MYA-4609 / Af293 / CBS 101355 / FGSCA1100) (Aspergillus fumigatus)), Q50EL0 (protein)
chain: T1 sequence (whole entry)
With B1 the kcat [2] was 0.0217 s⁻¹, the kcat [3] was 0.282 s⁻¹ and the kcat [4] was 0.0095 s⁻¹. It also gave a kcat [5] of 0.337 s⁻¹, a kcat [6] of 0.433 s⁻¹ and a kcat [7] of 0.467 s⁻¹. For the same molecule, the kcat [8] was 0.165 s⁻¹, the kcat [9] was 0.108 s⁻¹ and the kcat [10] was 0.00283 s⁻¹. The kcat [11] was 0.0322 s⁻¹, the kcat [12] was 0.00267 s⁻¹ and the kcat [13] was 0.084 s⁻¹. It also gave a kcat [14] of 0.0533 s⁻¹, a kcat [15] of 0.00223 s⁻¹ and a kcat [16] of 0.00327 s⁻¹. The kcat [17] was 0.0046 s⁻¹, the kcat [18] was 0.0227 s⁻¹ and the Km [19] was 140 µM. For the same molecule, the Km [20] was 370 µM, the Km [21] was 730 µM and the Km [22] was 570 µM. The Km [23] was 310 µM, the Km [24] was 1400 µM and the Km [25] was 320 µM. The Km [26] was 400 µM, the Km [27] was 220 µM and the kcat/Km [28] was 21.7 M⁻¹ s⁻¹. For the same molecule, the kcat/Km [29] was 41.7 M⁻¹ s⁻¹, the kcat/Km [30] was 200 M⁻¹ s⁻¹ and the kcat/Km [31] was 65 M⁻¹ s⁻¹. For the same molecule, the kcat/Km [32] was 267 M⁻¹ s⁻¹, the kcat/Km [33] was 650 M⁻¹ s⁻¹ and the kcat/Km [34] was 433 M⁻¹ s⁻¹. For the same molecule, the kcat/Km [35] was 350 M⁻¹ s⁻¹, the kcat/Km [36] was 283 M⁻¹ s⁻¹ and the kcat/Km [37] was 3.83 M⁻¹ s⁻¹. For the same molecule, the kcat/Km [38] was 56.7 M⁻¹ s⁻¹, the kcat/Km [39] was 16.7 M⁻¹ s⁻¹ and the kcat/Km [40] was 267 M⁻¹ s⁻¹. The kcat/Km [41] was 36.7 M⁻¹ s⁻¹, the kcat/Km [42] was 7 M⁻¹ s⁻¹ and the kcat/Km [43] was 7.67 M⁻¹ s⁻¹. The kcat/Km [44] was 11.5 M⁻¹ s⁻¹ and the kcat/Km [45] was 103 M⁻¹ s⁻¹.
